PAFAH1B2 FP inh: PAFAH1B2 enzyme inhibitors, primary screen, biochemical, fluorescence polarization, human; inhibition, % at 3.39 µM; 340,000 tested, 1.2% active; recombinant PAFAH1B2, FP-rhodamine activity probe; Platelet-activating factor acetylhydrolase IB subunit alpha2 (Homo sapiens), P68402;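 active = inhibition above the mean of all tested compounds plus 3 SD, cut at about 24% in these data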;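 note: 0% = enzyme with DMSO and 100% = wells lacking PAFAH1B2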
Target sequence (P68402 whole entry, looked up): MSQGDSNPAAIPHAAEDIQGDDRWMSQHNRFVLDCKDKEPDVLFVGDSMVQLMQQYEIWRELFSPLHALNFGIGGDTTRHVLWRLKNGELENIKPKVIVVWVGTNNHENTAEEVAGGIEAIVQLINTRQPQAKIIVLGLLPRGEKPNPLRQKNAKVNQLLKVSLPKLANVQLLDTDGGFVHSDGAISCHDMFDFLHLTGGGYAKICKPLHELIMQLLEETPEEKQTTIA
Apaf1 inhib: inhibitors of human Apaf-1 apoptosome, primary screen, biochemical, DEVD-Rh110 fluorescence, uHTS. reconstituted apoptosome caspase-3 activity. inhibition, % at 20 µM. 330,000 tested, 0.71% active. AID 489030, 2010; active = inhibition of at least 40% at 20 µM;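 note: plate controls were DMSO wells for no effect and DEVD-CHO caspase inhibitor wells for full effect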
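Material: reconstituted apoptosome with Apaf-1, cytochrome c, caspase-9, procaspase-3, dATP / Buffer or medium: pH 7.5 Hepes buffer with CHAPS, BSA, DTT / Also added: cytochrome c with DEVD-Rh110 / Schedule: compound with Apaf-1, dATP, procaspase-3 30 min, then 50 min reaction, room temperature / Technique: rhodamine 110 fluorescence at Ex 480/Em 540 nm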
TDP2 absorb: human TDP2 enzyme inhibitors, primary screen, biochemical, epi absorbance, recombinant enzyme; Tyrosyl-DNA phosphodiesterase 2 (Homo sapiens), O95551; T5PNP hydrolysis, p-nitrophenol absorbance 415 nm; inhibition, % at 12.8 µM; 370,000 tested, 0.34% active; AID 720702, 2013;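 active = inhibition above the mean of all tested compounds plus 3 SD, set per campaign, cut at about 25% in these data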;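 note: 0% = DMSO with enzyme and 100% = buffer with substrate but no TDP2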
Target sequence (O95551 whole entry, looked up): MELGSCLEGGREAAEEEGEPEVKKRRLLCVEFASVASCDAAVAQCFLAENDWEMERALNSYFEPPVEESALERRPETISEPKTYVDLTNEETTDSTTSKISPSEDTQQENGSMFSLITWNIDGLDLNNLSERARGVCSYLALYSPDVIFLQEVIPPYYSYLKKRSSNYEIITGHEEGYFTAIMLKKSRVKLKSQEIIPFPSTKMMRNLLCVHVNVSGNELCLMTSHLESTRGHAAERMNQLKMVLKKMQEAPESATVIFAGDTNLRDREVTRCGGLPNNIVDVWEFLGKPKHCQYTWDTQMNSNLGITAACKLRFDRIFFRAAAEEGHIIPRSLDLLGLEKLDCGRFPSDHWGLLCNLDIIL
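test system = human TDP2 enzyme | input = TDP2 enzyme at 120 nM final | medium = 50 mM Tris-HCl pH 7.5 with Mg2+, KCl, DTT, BSA | also added = T5PNP substrate, 5 mM | times = 2 h at 37 °C | technique = epi absorbance | benchmarks = high control without enzyme, low control DMSO plus TDP2 | replication = each compound tested once, singlicate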
PAFAH2 inh: PAFAH2 enzyme inhibitors, primary screen, biochemical, fluorescence polarization, human. recombinant PAFAH2, FP-rhodamine activity probe. inhibition, % at 3.39 µM. 340,000 tested, 0.99% active;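 active = inhibition above the mean over all tested compounds plus 3 SD, cut at about 30% in these data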;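 note: inhibitors block probe labeling of enzyme so polarization drops; 0% = enzyme with DMSO and 100% = wells lacking PAFAH2 protein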
PAFAH1B3 inh: PAFAH1B3 enzyme inhibitors, primary screen, biochemical, fluorescence polarization, human; inhibition, % at 3.39 µM; recombinant PAFAH1B3, FP-rhodamine probe; Platelet-activating factor acetylhydrolase IB subunit alpha1 (Homo sapiens), Q15102; AID 492972, 2010; 340,000 tested, 0.28% active;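 active = inhibition above the screen-wide average of all tested compounds plus 3 SD, cut at about 25% in these data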;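 note: 0% = enzyme with DMSO only and 100% = wells lacking PAFAH1B3 protein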
Starred values were filed as active, the others as inactive; . = no result shown. Most compounds without a hit are left out; they make up all but 2.3% or so of the library.

SMILES | PAFAH1B2 FP inh | Apaf1 inhib | TDP2 absorb | PAFAH2 inh | PAFAH1B3 inh
O=C(O)CCN1C(=O)C2C3CC(C2C1=O)C1C(c2ccccc2)c2sc(=O)n(-c4ccccc4)c2SC31 (stereo not drawn) | 11 | 3 | -8 | 2 | 4
CNC[C@H]1Oc2ccc(NC(=O)Nc3ccc(OC)cc3)cc2C(=O)N([C@@H](C)CO)C[C@H]1C | . | 45* | . | . | .
CCc1ccc(-c2cc(C(=O)Nn3cnnc3)c3ccccc3n2)cc1 | 72* | 1 | 6 | -5 | 5
Cc1cc(-c2ccc(N=Nc3c(S(=O)(=O)O)cc4cc(S(=O)(=O)O)cc(N)c4c3O)c(C)c2)ccc1N=Nc1c(S(=O)(=O)O)cc2cc(S(=O)(=O)O)cc(N)c2c1O | . | 98* | . | . | .
N/C(=N\OC(=O)c1ccc(Cl)cc1Cl)c1ccccc1 | 12 | 1 | 5 | -5 | 3
O=C(CN1CSCC1=O)N1CCN(S(=O)(=O)c2ccc(Cl)cc2)CC1 | 29* | -10 | 6 | -3 | 12
OCCCn1c(CCNc2nc(-c3ccc(Cl)cc3)cs2)nc2cc(C(F)(F)F)ccc21 | 27* | 13 | -3 | 6 | 5
O=c1[nH][nH]c(-c2ccccc2)c1-c1ccccc1 | 25* | . | 5 | 3 | 12
COC(=O)[C@]12C[C@H](CC(=O)NCCC(C)C)C(=O)N(CCc3ccc(OC)c(OC)c3)C1=C[C@H](C(C)C)O[C@@H]2C1CC1 | . | . | -5 | . | .
COC(=O)C1=C(C)N(C)C(=NCc2ccc3c(c2)OCO3)NC1c1cccc(Cl)c1 (stereo not drawn) | . | . | -1 | . | .
COc1ccc(Oc2c(-c3cccs3)cnn(-c3ccc(C)cc3)c2=O)cc1 | . | . | 4 | . | .
CCc1cc2c(CN(C)Cc3ccccc3F)cc(=O)oc2cc1O | 28* | 15 | -1 | -5 | 4
CCCCCCOC(=O)C[N+](C)(C)CCOC1CC2CCC1(C)C2(C)C (stereo not drawn) | -3 | 52* | 1 | -1 | 2
COc1ccc2[nH]cc(CCNC(=O)COc3cc(C)cc4oc(=O)cc(C)c34)c2c1 | 25* | 0 | 3 | 16 | 7
Cc1ccc2nc(/C(C#N)=C/c3ccc(O)c(O)c3)[nH]c2c1 | 23 | 13 | -4 | 27 | 47*
COc1ccc(N[C@@H]2CCN3C(=O)c4ccccc4[C@@H]3C[C@H]2O)cc1 | 2 | 17 | -2 | 11 | 2
CC(=O)OC1=C(O)C(=O)c2ccccc2C1=O | . | 59* | . | . | .
Cc1c(C)c2c(OCC(=O)NCC(=O)NCC(=O)O)cc3c(c2oc1=O)CCC(C)(C)O3 | 6 | -3 | 0 | 80* | -4
COc1ccc(S(=O)(=O)N2CCOCC2)cc1NC(=O)COC(=O)c1[nH]c(C)c(C(C)=O)c1C | 4 | 7 | -3 | 5 | 0
N#Cc1c(NC(=O)Cn2cnc3ccccc3c2=O)oc(-c2ccccc2)c1-c1ccccc1 | 29* | -6 | 8 | 2 | 6
Cn1c2ccccc2c2cc(/C=N/NC(=O)c3cc(O)ccc3O)ccc21 | 30* | 32 | 11 | 24 | 59*
C[C@H]1[C@@H](C(=O)N2CCCC2)Cc2nc3ccccc3nc2C[C@@H]1c1ccccc1 | . | . | 6 | . | .
CSc1nc(N(CCO)CCO)c2sc3nc(-c4ccco4)c4c(c3c2n1)CCC4 | 6 | . | 1 | 31* | 15
Cn1c(CCN2CCN(c3ccccn3)CC2)nc2cc(NS(=O)(=O)c3ccc(Cl)cc3)ccc21 | 26* | 18 | 4 | 1 | 0
COC(=O)[C@]12C[C@H](CC(=O)NCc3ccccc3)C(=O)N(Cc3ccccc3)C1=C[C@H](C1CCCC1)O[C@@H]2C | . | . | 2 | . | .
SMILES | PAFAH1B2 FP inh | Apaf1 inhib | TDP2 absorb | PAFAH2 inh | PAFAH1B3 inh
COC(=O)C1=C(C)N(C)C(=NCc2ccc3c(c2)OCO3)NC1c1ccc(Cl)cc1 (stereo not drawn) | . | . | -6 | . | .
CCNc1ccccc(C(=O)/C=C/c2ccc3c(c2)OCO3)c1=O | 5 | 34 | 5 | 30* | 8
COc1ccc(N2CCCN(CC(=O)Nc3ccccc3C)CC2)cc1 | . | . | 9 | . | .
COc1ccc(CCNC(=O)COC(=O)c2cccs2)cc1OC | 6 | -163 | -1 | -1 | -3
Cc1coc2c1C(=O)C(=O)c1c-2ccc2c(C)cccc12 | 21 | 96* | . | 51* | 19
Brc1ccc(-c2noc(CCc3ccccc3)n2)o1 | 28* | 2 | -4 | -6 | 10
CC(=O)NC(Cc1c[nH]c2ccccc12)C(=O)OCC(=O)N1CCN(S(=O)(=O)c2ccc(Cl)cc2)CC1 (stereo not drawn) | 88* | . | 0 | 1 | 0
CCC(C)[C@H](NC(=O)OC(C)(C)C)C(=O)N[C@@H](Cc1ccccc1)C(=O)OC (stereo partly drawn) | . | . | 2 | . | .
CCCNC(=O)c1ccc2nc(-c3ccccc3)c(-c3ccccc3)nc2c1 | 6 | 11 | -13 | -2 | 8
Cc1ccc(C)c(NC(=O)CSc2sc3c(O)cc(=O)[nH]c3c2C#N)c1 | 4 | 6 | 5 | 18 | 10
CCOC(=O)c1sc(N2C(=O)C(O)=C(C(=O)c3ccc(C)o3)C2c2ccc(OC)c(OC)c2)nc1C (stereo not drawn) | 1 | 12 | 11 | -2 | 3
COC(=O)c1ccsc1NS(C)(=O)=O | . | . | 2 | . | .
Cc1ccc(S(=O)(=O)N2CCN(CC(=O)NC3CCCc4ccccc43)CC2)cc1C (stereo not drawn) | 4 | 27 | -11 | 9 | 2
O=C(Nc1ccccn1)c1ccc(S(=O)(=O)c2ccc(Cl)cc2)cc1 | 24* | 1 | 9 | -4 | 1
CC(C)C1COS(=O)(=O)NC1CC(=O)SC(C)(C)C (stereo not drawn) | -6 | 15 | 8 | 6 | 5
Clc1c2c(nc3ccccc13)CCC2 | 1 | -1 | 18 | 7 | 1
Cc1ccc(S(=O)(=O)N2[C@@H](c3ccc(Br)cc3)C(C(=O)O)=CC[C@H]2c2ccc(Cl)c(Cl)c2)cc1 | 87* | 3 | -2 | 0 | 0
Cc1ccc(S(=O)(=O)N2[C@@H](c3ccccc3)C(C(=O)O)=CC[C@H]2c2cccs2)cc1 | 25* | 12 | -5 | 3 | 1
COc1ccc([C@@H]2CC=C(C(=O)O)[C@H](c3ccc(C)cc3)N2S(=O)(=O)c2ccc(C)cc2)cc1OC | 12 | -11 | 8 | -1 | 6
O=S(=O)(c1ccc(Cl)cc1)N1CCC(n2cccc2)CC1 | 29* | -8 | 11 | 1 | 2
Nc1n[nH]c2c1C1(CCCCC1)Cc1ccccc1-2 | 32* | 17 | 1 | 1 | 7
ONC(=Nc1ccc(Cl)cc1)c1ccccc1 | 36* | 10 | 5 | 2 | 2
NC(=NCCc1ccc(Cl)cc1)NS(=O)(=O)c1ccc(F)cc1 | 49* | 8 | 4 | 0 | 10
c1ccc([C@H]2CNCCN2CCc2cccc3ccccc23)cc1 | -4 | 55* | -14 | 0 | 8
COc1ccc(S[C@]2(C(=O)N3CCN(c4ncccn4)CC3)CC(=O)N(C(=O)c3ccccc3)[C@@H]2c2ccc(OC)cc2)cc1 | . | . | 1 | . | .
COc1ccc(CC(=O)N/N=C(\C)CC(=O)Nc2ccc(N(C)C)cc2)cc1 | -2 | 4 | -22 | 3 | 2
COCCCNc1c2c3c(cccc3[nH]c1=O)C(=O)c1ccccc1-2 | 109* | 16 | 1 | 136* | 134*
O=C1CC(Nc2ccc(N3CCOCC3)cc2)C(=O)N1c1cccc(C(F)(F)F)c1 (stereo not drawn) | 3 | 18 | . | 12 | 4

High-throughput results: PubChem BioAssay, several laboratories
